Results taken from ChEMBL document CHEMBL1139875, “Discovery of 4-aminobutyric acid derivatives possessing anticonvulsant and antinociceptive activities: a hybrid pharmacophore approach” (2007).
Calls of active or inactive are those of the source. The calls are words filed in the database; no cut-off is given here.

Legend:
Rattus norvegicus [1] = assay: Anti-cold allodynia effect in Sprague-Dawley rat CCI model assessed as duration of paw withdrawal at 100 mg/kg, ip after 0.5 hr; format: functional; details: route intraperitoneal
How it was run: (§1)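 CCI by sciatic nerve ligation under pentobarbital (65 mg/kg i.p.). Rats tested at baseline and 9 days post-surgery; those with allodynia dosed i.p. 100 mg/kg, vehicle 30% v/v PEG 400 in water. Acetone (100-200 µL) misted on midplantar affected paw; withdrawal duration recorded, three samples averaged, at least 3 min apart; n = 4.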

Mus musculus [2] = assay: Anticonvulsant activity in Swiss Albino mouse at 300 mg/kg, ip after 0.5 hr by scSTY test; format: functional, organism-based; set-up: dose 300 mg/kg
How it was run: (§2)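 Mice (Swiss, 20-25 g) given i.p. doses of 30, 100 and 300 mg/kg under ADD program protocols, three per group, examined at 0.5 and 4 h in MES, scPTZ, scSTY or scPIC seizure tests. Value is the minimum dose protecting half or more of the mice.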

Mus musculus [3] = assay: Anticonvulsant activity in Swiss Albino mouse at 300 mg/kg, ip after 4 hrs by MES test; format: functional, organism-based; set-up: dose 300 mg/kg; how it was run: as §2
Rattus norvegicus [4] = assay: Anti-cold allodynia effect in Sprague-Dawley rat CCI model assessed as duration of paw withdrawal 100 mg/kg, ip after 1.5 hr; format: functional; details: route intraperitoneal; how it was run: as §1
Mus musculus [5] = assay: Anticonvulsant activity in Swiss Albino mouse at 300 mg/kg, ip after 0.5 hr by scPIC test; format: functional, organism-based; set-up: dose 300 mg/kg; how it was run: as §2
Mus musculus [6] = assay: Anticonvulsant activity in Swiss Albino mouse at 300 mg/kg, ip after 4 hrs by scPIC test; format: functional, organism-based; set-up: dose 300 mg/kg; how it was run: as §2
Mus musculus [7] = assay: Neurotoxicity in Swiss Albino mouse at 300 mg/kg, ip after 4 hrs by rotarod test; format: functional, organism-based; set-up: dose 300 mg/kg
How it was run: (§3)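 Swiss mice (20-25 g) are trained on an accelerating rotorod (10 rpm, 3.2 cm rod), then injected i.p. at 30, 100 or 300 mg/kg, with three per group. Neurotoxicity means failure to keep equilibrium for at least 1 min in each of three trials, checked at 0.5 and 4 h. The value reported is the minimum dose affecting half or more of the mice.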

Mus musculus [8] = assay: Analgesic activity in Swiss Albino mouse assessed as inhibition of acetic acid-induced writhing responses at 100 mg/kg, ip; format: functional; details: route intraperitoneal
How it was run: (§4)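 Mice in groups of six dosed i.p. at 100 mg/kg, controls receiving 30% v/v PEG 400 in water. Writhing induced by i.p. 0.1 mL of 3% v/v acetic acid 1 h after drug. Writhes (abdominal stretch with at least one hind limb extended) counted over 30 min; % inhibition calculated. Mean ± SEM, Student's t test.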

Mus musculus [9] = assay: Analgesic activity in Swiss Albino mouse assessed as number of acetic acid-induced writhing per 30 min after 100 mg/kg, ip; format: functional; details: route intraperitoneal; how it was run: as §4
Mus musculus [10] = assay: Anticonvulsant activity in Swiss Albino mouse at 300 mg/kg, ip after 0.5 hr by scPTZ test; format: functional, organism-based; set-up: dose 300 mg/kg; how it was run: as §2
Mus musculus [11] = assay: Neurotoxicity in Swiss Albino mouse at 300 mg/kg, ip after 0.5 hr by rotarod test; format: functional, organism-based; set-up: dose 300 mg/kg; how it was run: as §3
Mus musculus [12] = assay: Anticonvulsant activity in Swiss Albino mouse at 300 mg/kg, ip after 0.5 hr by MES test; format: functional, organism-based; set-up: dose 300 mg/kg; how it was run: as §2
Mus musculus [13] = assay: Anticonvulsant activity in Swiss Albino mouse at 300 mg/kg, ip after 4 hrs by scSTY test; format: functional, organism-based; set-up: dose 300 mg/kg; how it was run: as §2
Rattus norvegicus [14] = assay: Anti-cold allodynia effect in Sprague-Dawley rat CCI model assessed as duration of paw withdrawal 100 mg/kg, ip after 2 hr; format: functional; details: route intraperitoneal; how it was run: as §1
Rattus norvegicus [15] = assay: Anti-cold allodynia effect in Sprague-Dawley rat CCI model assessed as duration of paw withdrawal 100 mg/kg, ip after 2.5 hr; format: functional; details: route intraperitoneal; how it was run: as §1
Rattus norvegicus [16] = assay: Anti-cold allodynia effect in Sprague-Dawley rat CCI model assessed as duration of paw withdrawal 100 mg/kg, ip after 1 hr; format: functional; details: route intraperitoneal; how it was run: as §1

O=C(O)CCCNC(=O)N/N=C/c1cccc([N+](=O)[O-])c1
Activity (Rattus norvegicus [1]): 46.3 s | Activity (Mus musculus [2]): inactive | Activity (Mus musculus [3]): inactive | Activity (Rattus norvegicus [4]): 44.5 s | Activity (Mus musculus [5]): Active | Activity (Mus musculus [6]): Active | Activity (Mus musculus [7]): inactive | inhibition in vivo at 100 mg/kg (Mus musculus [8]): 90% | Activity (Mus musculus [9]): 17.7 | Activity (Mus musculus [10]): Active | Activity (Mus musculus [11]): inactive | Activity (Mus musculus [12]): inactive | Activity (Mus musculus [13]): inactive | Activity (Rattus norvegicus [14]): 39.5 s | Activity (Rattus norvegicus [15]): 13.7 s | Activity (Rattus norvegicus [16]): 56.9 s
